Here are results for 29 compounds from ChEMBL document CHEMBL4041491, “Imidazo[1,2-a]pyrazin-8-amine core for the design of new adenosine receptor antagonists: Structural exploration to target the A3 and A2A subtypes” (Eur J Med Chem, 2017).

For experiment [1], the target named is T1, Adenosine receptor A3 (Homo sapiens, UniProt P0DMS8). As to the kind of experiment: Displacement of [125I]AB-MECA from human adenosine A3 receptor expressed in CHO cell membranes after 120 mins by scintillation counting method. In short, it runs like this: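 hA3 CHO membranes (50 µg protein) with 0.5 nM [125I]AB-MECA in 50 mM Tris HCl, 10 mM MgCl2, 1 mM EDTA, pH 7.4, 120 min at 4 °C. Six to eight ligand concentrations, or 1 µM for percent inhibition. Nonspecific binding with 1 µM AB-MECA; GF/B filtration. Ki by Cheng–Prusoff, four assays in duplicate, means ± SEM.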

In experiment [2] the target is T2, Adenosine receptor A1 (Homo sapiens) (UniProt P30542).
T2 sequence (whole entry): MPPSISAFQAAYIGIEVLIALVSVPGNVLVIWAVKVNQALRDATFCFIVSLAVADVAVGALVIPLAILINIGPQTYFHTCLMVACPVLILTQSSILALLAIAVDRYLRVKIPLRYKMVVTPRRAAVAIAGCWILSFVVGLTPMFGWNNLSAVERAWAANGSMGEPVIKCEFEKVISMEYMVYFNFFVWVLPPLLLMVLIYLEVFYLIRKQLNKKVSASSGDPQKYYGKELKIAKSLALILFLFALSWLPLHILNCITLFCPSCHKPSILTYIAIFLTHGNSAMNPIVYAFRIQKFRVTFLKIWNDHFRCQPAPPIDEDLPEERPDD
Briefly: Displacement of [3H]DPCPX from human adenosine A1 receptor expressed in CHO cell membranes at 1 uM after 120 mins by scintillation counting method relative to control. In short, it runs like this:
(§1)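 hA1 CHO membranes (50 µg protein) with 1 nM [3H]DPCPX in 50 mM Tris HCl pH 7.4, 120 min at 25 °C. Six to eight antagonist concentrations, or 1 µM for percent inhibition. Nonspecific binding with 1 µM DPCPX. Ki via Cheng–Prusoff, four assays in duplicate, means ± SEM.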

The next experiment deals with Adenosine receptor A2a (Homo sapiens, UniProt P29274). As to the kind of experiment: Displacement of [3H]ZM241385 from human adenosine A2A receptor expressed in CHO cell membranes at 1 uM after 60 mins by scintillation counting method relative to control. In short, it runs like this:
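hA2A CHO membranes (50 µg protein) with 1 nM [3H]ZM241385 in 50 mM Tris HCl, 10 mM MgCl2, pH 7.4, 60 min at 4 °C. Six to eight antagonist concentrations, or 1 µM for percent inhibition. Nonspecific binding with 1 µM ZM241385. Ki via Cheng–Prusoff, four assays in duplicate, means ± SEM.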

Experiment [3] has as its target T3, Adenosine receptor A2b (Homo sapiens) (UniProt P29275).
T3 sequence (whole entry): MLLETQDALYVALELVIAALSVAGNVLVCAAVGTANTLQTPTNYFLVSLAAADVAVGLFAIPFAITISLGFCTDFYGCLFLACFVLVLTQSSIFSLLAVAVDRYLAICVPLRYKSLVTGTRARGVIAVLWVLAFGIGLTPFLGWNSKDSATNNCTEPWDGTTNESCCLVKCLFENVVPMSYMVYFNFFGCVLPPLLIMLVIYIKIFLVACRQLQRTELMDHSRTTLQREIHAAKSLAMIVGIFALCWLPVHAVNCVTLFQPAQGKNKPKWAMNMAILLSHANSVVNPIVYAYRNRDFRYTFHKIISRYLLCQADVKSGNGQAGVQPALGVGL
As to the kind of experiment: Antagonist activity at human A2B receptor expressed in CHO cells assessed as inhibition of NECA-stimulated cAMP production at 1 uM by [3H]cAMP competition binding based scintillation counting method relative to control. Type of experiment: functional, cell-based. The essentials: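 Transfected CHO cells (1 × 10^6/assay) in buffered saline pH 7.4 with adenosine deaminase 2 IU/ml and Ro 20-1724, preincubated 10 min at 37 °C. Test compound at 1 μM against 200 nM NECA-stimulated cAMP. TCA stop, ether extraction, cAMP measured by [3H]cAMP competition binding to bovine adrenal binding protein. Result given as percent inhibition.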

Experiment [4] addresses T1, Adenosine receptor A3. Briefly: Displacement of [125I]AB-MECA from human adenosine A3 receptor expressed in CHO cell membranes at 1 uM after 120 mins by scintillation counting method relative to control.
For the next experiment, the target named is T4, Adenosine receptor A1 (Homo sapiens, UniProt P30542).
T4 sequence (P30542 whole entry): T2 sequence (whole entry)
Briefly: Displacement of [3H]DPCPX from human adenosine A1 receptor expressed in CHO cell membranes after 120 mins by scintillation counting method. The essentials: as §1

T1 sequence (P0DMS8 whole entry, looked up): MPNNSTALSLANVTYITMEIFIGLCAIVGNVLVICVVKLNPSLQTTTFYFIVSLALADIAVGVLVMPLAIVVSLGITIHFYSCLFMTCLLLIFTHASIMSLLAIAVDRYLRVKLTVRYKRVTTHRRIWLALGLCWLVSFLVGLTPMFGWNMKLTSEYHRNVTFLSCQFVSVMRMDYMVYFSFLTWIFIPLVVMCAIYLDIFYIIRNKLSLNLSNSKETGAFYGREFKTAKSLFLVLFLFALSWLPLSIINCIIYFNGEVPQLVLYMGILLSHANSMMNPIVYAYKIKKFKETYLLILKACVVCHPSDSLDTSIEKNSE
Sequence of Adenosine receptor A2a (P29274 whole entry): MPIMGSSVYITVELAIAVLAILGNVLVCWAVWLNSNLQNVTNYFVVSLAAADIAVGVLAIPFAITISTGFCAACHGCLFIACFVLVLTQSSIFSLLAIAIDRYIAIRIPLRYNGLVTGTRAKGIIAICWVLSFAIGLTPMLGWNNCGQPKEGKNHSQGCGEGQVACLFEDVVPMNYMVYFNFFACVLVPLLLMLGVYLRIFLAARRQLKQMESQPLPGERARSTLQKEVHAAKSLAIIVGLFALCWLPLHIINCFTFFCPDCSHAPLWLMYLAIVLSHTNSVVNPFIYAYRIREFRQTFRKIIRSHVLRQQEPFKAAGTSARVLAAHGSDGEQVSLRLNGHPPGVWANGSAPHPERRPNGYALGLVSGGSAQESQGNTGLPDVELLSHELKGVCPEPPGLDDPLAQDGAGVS

As to `O=C(Nc1nc(-c2ccccc2)cn2cc(-c3ccccc3)nc12)c1ccc(F)cc1`, the affinity at Adenosine receptor A3 [1] corresponds to a Ki of 38 nM. Further, the values for the inhibition (in experiment [2]; on Adenosine receptor A2a; in experiment [3]) were 1%, 1% and 2%, respectively.
With `Nc1nc(-c2cccc(C(=O)O)c2)cn2cc(-c3ccccc3)nc12`, the inhibition in experiment [2] is 7%; on Adenosine receptor A2a it was 9%; in experiment [3], 3%; at Adenosine receptor A3 [4] it was 1%.
With `Nc1nc(-c2ccc(Cl)cc2)cn2cc(-c3ccccc3)nc12`, the inhibition in experiment [2] turned out to be 3%; on Adenosine receptor A2a, 1%; in experiment [3], 2%; at Adenosine receptor A3 [4], 1%.
In the case of `Cc1ccc(C(=O)Nc2nccn3cc(-c4ccccc4)nc23)cc1`, the inhibition in experiment [2] was found to be 26%; on Adenosine receptor A2a, 21%; in experiment [3], 10%; on Adenosine receptor A3 [4] it was 45%.
At Adenosine receptor A3 [1], `COc1ccc(-c2cn3cc(-c4ccccc4)nc(NC(=O)c4ccccc4)c3n2)cc1` displayed a Ki of 312 nM. The inhibition in experiment [2] stood at 3%; at Adenosine receptor A2a, 1%; in experiment [3] it was 1%.
Regarding `Nc1nc(-c2cccc(NC(=O)Cc3ccccc3)c2)cn2cc(-c3ccccc3)nc12`, the inhibition in experiment [2] came out at 37%; on Adenosine receptor A2a, 33%; in experiment [3], 7%; at Adenosine receptor A3 [4], 8%.
On Adenosine receptor A3 [1], `O=C(Nc1nc(-c2ccccc2)cn2cc(-c3ccccc3)nc12)c1ccc(Cl)cc1` gave a Ki of 156 nM. Also, the inhibition (in experiment [2]; on Adenosine receptor A2a; in experiment [3]) was 1% throughout.
Consider `Nc1nc(-c2ccco2)cn2cc(-c3ccccc3)nc12`, for which the inhibition in experiment [2] turned out to be 28%; at Adenosine receptor A2a it was 38%; in experiment [3] it was 13%; at Adenosine receptor A3 [4] it was 20%.
Regarding `O=C(Nc1nccn2cc(-c3ccco3)nc12)c1ccccc1`, the inhibition in experiment [2] came to 7%; at Adenosine receptor A2a, 1%; in experiment [3], 1%; on Adenosine receptor A3 [4] it was 22%.
For the compound `O=C(c1ccc(F)cc1)N(C(=O)c1ccc(F)cc1)c1nc(-c2ccccc2)cn2cc(-c3ccccc3)nc12`, the inhibition worked out at 1% in experiment [2], 1% on Adenosine receptor A2a, 3% in experiment [3] and 31% on Adenosine receptor A3 [4].
`Nc1nc(Br)cn2cc(-c3ccccc3)nc12` yielded a Ki at Adenosine receptor A1 of 420 nM. The results for the inhibition (on Adenosine receptor A2a; in experiment [3]; at Adenosine receptor A3 [4]) were 18%, 40% and 14%, respectively.
As to `Nc1nccn2cc(-c3ccccc3)nc12`, the inhibition in experiment [2] amounted to 30%; at Adenosine receptor A2a it was 13%; in experiment [3], 30%; on Adenosine receptor A3 [4], 12%.
Consider `O=C(Nc1nc(-c2ccccc2)cn2cc(-c3ccccc3)nc12)c1ccco1`, for which the inhibitory constant (Ki) at Adenosine receptor A3 [1] was found to be 67 nM. The inhibition turned out to be 10% in experiment [2], 1% on Adenosine receptor A2a and 2% in experiment [3].
As to `COc1ccc(-c2cn3cc(Br)nc(N)c3n2)cc1`, the inhibition in experiment [2] amounted to 29%; at Adenosine receptor A2a it was 11%; in experiment [3], 27%; at Adenosine receptor A3 [4], 24%.
Turning to `Nc1nc(-c2ccc(OCc3ccccc3)cc2)cn2cc(-c3ccccc3)nc12`, the inhibition in experiment [2] turned out to be 10%; at Adenosine receptor A2a it was 1%; in experiment [3], 4%; at Adenosine receptor A3 [4], 1%.
Regarding `Cc1ccc(C(=O)Nc2nc(-c3ccccc3)cn3cc(-c4ccccc4)nc23)cc1`, the inhibition constant Ki on Adenosine receptor A3 [1] was found to be 223 nM. The inhibition stood at 1% in experiment [2], 1% at Adenosine receptor A2a and 3% in experiment [3].
Take `O=C(Nc1nccn2cc(-c3ccccc3)nc12)c1ccco1`: the inhibition was determined as 25% in experiment [2], 34% on Adenosine receptor A2a, 19% in experiment [3] and 40% at Adenosine receptor A3 [4].
As to `O=C(Nc1nccn2cc(-c3ccccc3)nc12)c1cccnc1`, the inhibition in experiment [2] was 24%; at Adenosine receptor A2a it was 13%; in experiment [3], 22%; at Adenosine receptor A3 [4] it was 42%.
On to `Nc1nccn2cc(-c3ccco3)nc12`, for which the inhibition in experiment [2] came out at 21%; on Adenosine receptor A2a, 12%; in experiment [3] it was 1%; on Adenosine receptor A3 [4], 5%.
In turn, `COc1ccc(-c2cn3cc(-c4ccccc4)nc(N)c3n2)cc1` came in with a Ki at Adenosine receptor A1 of 524 nM. The values for the inhibition (at Adenosine receptor A2a; in experiment [3]; on Adenosine receptor A3 [4]) were 1%, 1% and 27%, respectively.
In the case of `O=C(Cc1ccccc1)Nc1nccn2cc(-c3ccccc3)nc12`, the Ki on Adenosine receptor A3 [1] is 524 nM. Also, the inhibition is 46% in experiment [2], 37% at Adenosine receptor A2a and 15% in experiment [3].
On the same counts, the results for `O=C(Nc1nc(-c2ccccc2)cn2cc(-c3ccccc3)nc12)c1cccs1` are 185 nM, 5%, 1% and 4%.
Take `O=C(Nc1nccn2cc(-c3ccccc3)nc12)C(c1ccccc1)c1ccccc1`: the Ki on Adenosine receptor A3 [1] was determined as 245 nM. In addition, the inhibition is 32% in experiment [2], 1% at Adenosine receptor A2a and 25% in experiment [3].
On to `COc1ccc(-c2cn3ccnc(NC(=O)c4ccccc4)c3n2)cc1`, for which the Ki on Adenosine receptor A3 [1] turned out to be 121 nM. Further, the inhibition (in experiment [2]; at Adenosine receptor A2a; in experiment [3]) was 1% throughout.
On to `COc1cccc(-c2cn3cc(-c4ccccc4)nc3c(N)n2)c1`, for which the inhibition is 37% in experiment [2], 24% on Adenosine receptor A2a, 30% in experiment [3] and 21% on Adenosine receptor A3 [4].
On to `COc1ccc(-c2cn3ccnc(N)c3n2)cc1`, for which the inhibition (in experiment [2]; on Adenosine receptor A2a; in experiment [3]; on Adenosine receptor A3 [4]) was 1% throughout.
As to `O=C(Nc1ccccc1)Nc1nccn2cc(-c3ccccc3)nc12`, the inhibition in experiment [2] amounted to 1%; on Adenosine receptor A2a, 1%; in experiment [3], 1%; on Adenosine receptor A3 [4] it was 6%.
`COc1ccc(C(=O)Nc2nccn3cc(-c4ccccc4)nc23)cc1` registered a Ki on Adenosine receptor A3 [1] of 162 nM. The inhibition is 1% in experiment [2], 3% on Adenosine receptor A2a and 1% in experiment [3].
In the case of `COc1ccc(-c2cn3cc(-c4ccccc4)nc3c(N)n2)cc1`, the inhibition in experiment [2] is 20%; on Adenosine receptor A2a it was 23%; in experiment [3], 16%; at Adenosine receptor A3 [4], 23%.
